This is an account of results in ChEMBL document CHEMBL4219052, “Synthesis and biological evaluation of 6-substituted-5-fluorouridine ProTides” (Bioorg Med Chem, 2018).

For data set [1], the target named is Orotidine 5'-phosphate decarboxylase (Methanobacterium thermoautotrophicum, UniProt O26232). Description: Inhibition of Methanobacterium thermoautotrophicum ODCase. Further details: species or system Methanothermobacter thermautotrophicus.
For data set [2], the target named is T1, Uridine 5'-monophosphate synthase (Homo sapiens, UniProt P11172).
T1 sequence (P11172 whole entry): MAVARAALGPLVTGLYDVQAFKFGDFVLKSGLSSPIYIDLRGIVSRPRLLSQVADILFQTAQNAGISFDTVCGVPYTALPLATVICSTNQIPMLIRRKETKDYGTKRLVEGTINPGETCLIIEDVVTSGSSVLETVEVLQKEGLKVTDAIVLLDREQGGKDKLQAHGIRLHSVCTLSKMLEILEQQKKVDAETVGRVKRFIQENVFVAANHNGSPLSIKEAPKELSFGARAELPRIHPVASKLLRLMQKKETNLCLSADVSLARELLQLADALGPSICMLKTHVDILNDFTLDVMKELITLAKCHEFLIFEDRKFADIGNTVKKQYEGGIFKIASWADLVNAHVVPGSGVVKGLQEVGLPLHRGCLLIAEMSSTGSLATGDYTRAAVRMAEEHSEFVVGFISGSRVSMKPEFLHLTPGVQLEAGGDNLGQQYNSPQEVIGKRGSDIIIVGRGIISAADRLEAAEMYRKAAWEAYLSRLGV
Description: Inhibition of human ODCase.

Another data set has as its target T2, Carboxypeptidase Y (Saccharomyces cerevisiae (strain ATCC 204508 / S288c) (Baker's yeast), UniProt P00729).
T2 sequence (P00729 whole entry): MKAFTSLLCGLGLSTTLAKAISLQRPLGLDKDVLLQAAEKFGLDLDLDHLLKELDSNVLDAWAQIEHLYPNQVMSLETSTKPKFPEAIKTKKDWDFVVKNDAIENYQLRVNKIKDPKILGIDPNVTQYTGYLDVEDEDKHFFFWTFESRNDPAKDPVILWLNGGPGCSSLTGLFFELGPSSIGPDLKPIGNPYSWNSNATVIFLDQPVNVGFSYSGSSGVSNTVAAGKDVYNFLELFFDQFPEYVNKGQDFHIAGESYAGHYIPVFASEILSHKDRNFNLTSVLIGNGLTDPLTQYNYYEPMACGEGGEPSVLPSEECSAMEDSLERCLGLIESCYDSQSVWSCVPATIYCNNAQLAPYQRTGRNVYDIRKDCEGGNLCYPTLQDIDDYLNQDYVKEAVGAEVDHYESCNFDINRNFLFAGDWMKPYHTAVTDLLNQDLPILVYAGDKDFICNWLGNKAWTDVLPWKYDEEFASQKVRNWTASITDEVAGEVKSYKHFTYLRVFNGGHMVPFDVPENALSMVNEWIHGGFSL
Description: Prodrug activation assessed as yeast carboxypeptidase Y mediated (2S)-2-((((2R,3S,4R,5R)-5-(6-azido-5-fluoro-2,4-dioxo-3,4-dihydropyrimidin-1(2H)-yl)-3,4-dihydroxytetrahydrofuran-2-yl)methoxy)(hydroxy)phosphorylamino)propanoic acid formation at pH 7.6 measured within 60 mins by 31P NMR analysis. To be noted: pH 7.6, 1 h. In short, it runs like this:
(§1)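 ProTide (5.0 mg) dissolved in acetone-d6 (0.15 mL) plus Trizma buffer pH 7.6 (0.30 mL), treated with carboxypeptidase Y; conversion followed by ³¹P NMR over 14 h.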

A short description of data set [3]: Half life in acetone d6 at pH 7.6 Trizma buffer by 31P NMR analysis. Format: physicochemical. To be noted: Trizma buffer with acetone-d6, pH 7.6. In a few lines:
as §1

In a further data set the test system is Chikungunya virus. The data set is described as follows: Antiviral activity against Chikungunya virus infected in African green monkey Vero cells assessed as reduction in virus-induced cytopathic effect pretreated for 1 hr followed by viral infection measured after 3 days by crystal violet staining based assay. Format: functional, organism-based. (Cytopathic effects are the visible damage that an infection or toxin causes in cultured cells.)

A short description of data set [4]: Cytotoxicity against African green monkey Vero cells measured after 3 days by CelltiterGlo luminescence assay. In kind it is cell-based. To be noted: chlorocebus sabaeus. In a few lines: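 Vero cells seeded and left overnight; growth medium then replaced by serial compound dilutions, added in triplicate; medium-only wells defined 0% cytotoxicity. On day 3 cells were lysed and ATP content measured by luciferase luminescence (CellTiter-Glo); CC50 obtained from a 4-PL curve fit.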

For data set [5], the target named is T3, Orotidine 5'-phosphate decarboxylase (Saccharomyces cerevisiae S288c, UniProt P03962).
T3 sequence (P03962 whole entry): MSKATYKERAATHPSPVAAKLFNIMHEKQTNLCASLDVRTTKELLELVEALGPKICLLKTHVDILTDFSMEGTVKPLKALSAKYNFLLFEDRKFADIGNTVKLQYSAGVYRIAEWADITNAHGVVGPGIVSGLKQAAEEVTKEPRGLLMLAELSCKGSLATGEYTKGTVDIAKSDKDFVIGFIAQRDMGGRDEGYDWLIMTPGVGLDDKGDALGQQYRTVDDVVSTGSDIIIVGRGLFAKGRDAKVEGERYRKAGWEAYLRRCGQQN
The data set is described as follows: Inhibition of yeast ODCase.

Orotidine 5'-phosphate decarboxylase (Methanobacterium thermoautotrophicum, UniProt O26232), sequence (O26232 whole entry): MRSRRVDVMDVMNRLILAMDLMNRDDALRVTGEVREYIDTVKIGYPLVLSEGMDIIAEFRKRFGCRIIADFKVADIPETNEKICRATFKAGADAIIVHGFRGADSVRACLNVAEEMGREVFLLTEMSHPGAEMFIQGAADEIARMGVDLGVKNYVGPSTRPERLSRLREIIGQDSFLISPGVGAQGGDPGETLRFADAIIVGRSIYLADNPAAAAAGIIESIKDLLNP

As a reminder, the Ki is a measure of affinity in units of concentration, obtained from inhibition or displacement. On to `NC(=O)c1[nH]nc([C@@H]2O[C@H](CO)[C@@H](O)[C@H]2O)c1O` [PYRAZOFURIN], for which the Ki turned out to be 6.2 µM in data set [1] and 0.017 µM in data set [2].
Broadly, the half-life is how long it takes for the measured level to halve. For `C[C@H](NP(=O)(O)OC[C@H]1O[C@@H](n2c(N=[N+]=[N-])c(F)c(=O)[nH]c2=O)[C@H](O)[C@@H]1O)C(=O)O`, the Drug metabolism at Carboxypeptidase Y was found to be 7.17 ppm. The molecule further showed a half-life in data set [3] of under 5 min.
A word on the EC50: it is the concentration giving half of the maximal effect. The term CC50 denotes the concentration at which the toxic effect on the cells reaches its halfway point. For the molecule `O=c1cnn([C@@H]2O[C@H](CO)[C@@H](O)[C@H]2O)c(=O)[nH]1` [6-AZAURIDINE], the concentration for a half-maximal effect (EC50) in the data set on Chikungunya virus worked out at 0.468 µM. Moreover, the CC50 at 72 h in data set [4] was over 10 µM. The Ki in data set [5] came out at 0.064 µM; in data set [1], 11 µM.
